Source: ChEMBL document CHEMBL2412955, “Synthesis and antibacterial activities of N-substituted-glycinyl 1H-1,2,3-triazolyl oxazolidinones” (2013)
Values after ≈ are worked out from the molar mass of the structure shown.

What was measured:
Assay type in all cases: functional
Moraxella catarrhalis [1] = assay: Antibacterial activity against Moraxella catarrhalis clinical isolate 1 after 18 hrs by NCCLS agar dilution method; details: clinical isolate 1, 18 h
Procedure, shortened: (§1)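 NCCLS agar dilution on Mueller-Hinton agar with 5% sheep blood added to support growth. Drug dilutions 0.12–64 µg/ml. Test agents in 80% DMSO in water, linezolid in 40% water in ethanol. Final inoculum 10^7 CFU/ml, 18 h at 35 °C. MIC read as the lowest concentration with no visible growth.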

Moraxella catarrhalis [2] = assay: Antibacterial activity against Moraxella catarrhalis clinical isolate 36 after 18 hrs by NCCLS agar dilution method; details: clinical isolate 36, 18 h; procedure, shortened: as §1
Moraxella catarrhalis [3] = assay: Antibacterial activity against Moraxella catarrhalis clinical isolate 3447 after 18 hrs by NCCLS agar dilution method; details: clinical isolate 3447, 18 h; procedure, shortened: as §1
Staphylococcus [4] = assay: Antibacterial activity against methicillin-susceptible coagulase-negative Staphylococcus after 18 hrs by NCCLS agar dilution method
Procedure, shortened: (§2)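 Clinical isolates were tested by agar dilution on Mueller-Hinton agar with drug dilutions from 0.12 to 64 µg/ml. Test compounds were dissolved in 80% DMSO in water. Final inoculum was 10^7 CFU/ml, incubated at 35 °C for 18 h. MIC was the lowest concentration inhibiting visible growth.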

Staphylococcus aureus [5] = assay: Antibacterial activity against methicillin-resistant Staphylococcus aureus after 18 hrs by NCCLS agar dilution method; procedure, shortened: as §2
Moraxella catarrhalis [6] = assay: Antibacterial activity against Moraxella catarrhalis clinical isolate 2824 after 18 hrs by NCCLS agar dilution method; details: clinical isolate 2824, 18 h; procedure, shortened: as §1
Staphylococcus aureus [7] = assay: Antibacterial activity against Staphylococcus aureus ATCC 25923 after 18 hrs by […] in presence of human plasma; details: ATCC 25923, Plasma
Procedure, shortened: (§3)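 To gauge plasma protein binding and/or plasma instability, MIC was determined in Mueller-Hinton broth containing 50% human plasma. Linezolid served as a reference agent. Ratio compares this MIC with the MIC obtained without plasma.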

Staphylococcus [8] = assay: Antibacterial activity against methicillin-resistant coagulase-negative Staphylococcus after 18 hrs by NCCLS agar dilution method; procedure, shortened: as §2
Moraxella catarrhalis [9] = assay: Antibacterial activity against Moraxella catarrhalis clinical isolate 112 after 18 hrs by NCCLS agar dilution method; details: clinical isolate 112, 18 h; procedure, shortened: as §1
Escherichia coli = assay: Antibacterial activity against Escherichia coli ATCC 25922 after 18 hrs by NCCLS agar dilution method; details: ATCC 25922, 18 h
Procedure, shortened: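 Agar dilution per NCCLS on Mueller-Hinton agar, drug dilutions 0.12–64 µg/ml. Linezolid dissolved in 40% water in ethanol, vancomycin in water, test agents in 80% DMSO in water. Inoculum 10^7 CFU/ml (final), incubated 35 °C for 18 h. MIC is the lowest concentration preventing visible growth.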

Staphylococcus aureus [10] = assay: Antibacterial activity against methicillin-susceptible Staphylococcus aureus after 18 hrs by NCCLS agar dilution method; procedure, shortened: as §2
Streptococcus pneumoniae = assay: Antibacterial activity against penicillin-resistant Streptococcus pneumoniae after 18 hrs by NCCLS agar dilution method
Procedure, shortened: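 Agar dilution was run on Mueller-Hinton agar supplemented with 5% sheep blood, with drug dilutions from 0.12 to 64 µg/ml. Test compounds were dissolved in 80% DMSO in water. Final inoculum was 10^7 CFU/ml, incubated at 35 °C for 18 h. MIC was the lowest concentration preventing visible growth.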

Moraxella catarrhalis [11] = assay: Antibacterial activity against Moraxella catarrhalis clinical isolate 138 after 18 hrs by NCCLS agar dilution method; details: clinical isolate 138, 18 h; procedure, shortened: as §1
Moraxella catarrhalis [12] = assay: Antibacterial activity against Moraxella catarrhalis clinical isolate 125 after 18 hrs by NCCLS agar dilution method; details: clinical isolate 125, 18 h; procedure, shortened: as §1
Staphylococcus aureus [13] = assay: Antibacterial activity against Staphylococcus aureus ATCC 25923 after 18 hrs by NCCLS agar dilution method; details: ATCC 25923, 18 h
Procedure, shortened: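 Plain Mueller-Hinton agar, agar dilution per NCCLS, concentrations 0.12–64 µg/ml. Test agents in 80% DMSO in water, linezolid in 40% water in ethanol, vancomycin in water. Final inoculum 10^7 CFU/ml, 35 °C for 18 h. MIC = lowest concentration inhibiting visible growth.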

Enterococcus [14] = assay: Antibacterial activity against vancomycin-resistant Enterococcus after 18 hrs by NCCLS agar dilution method; procedure, shortened: as §2
Enterococcus [15] = assay: Antibacterial activity against vancomycin-susceptible Enterococcus after 18 hrs by NCCLS agar dilution method; procedure, shortened: as §2
Moraxella catarrhalis [16] = assay: Antibacterial activity against Moraxella catarrhalis ATCC 8176 after 18 hrs by NCCLS agar dilution method; details: ATCC 8176, 18 h; procedure, shortened: as §1
Haemophilus influenzae = assay: Antibacterial activity against Haemophilus influenzae ATCC 49247 after 18 hrs by NCCLS agar dilution method; details: ATCC 49247, 18 h; procedure, shortened: as §1
Moraxella catarrhalis [17] = assay: Antibacterial activity against Moraxella catarrhalis clinical isolate 255 after 18 hrs by NCCLS agar dilution method; details: clinical isolate 255, 18 h; procedure, shortened: as §1
Staphylococcus aureus [18] = assay: Ratio of MIC for Staphylococcus aureus ATCC 25923 to MIC for Staphylococcus aureus ATCC 25923 in presence of human plasma; procedure, shortened: as §3
Moraxella catarrhalis [19] = assay: Ratio of linezolid MIC to compound MIC for Moraxella catarrhalis ATCC 8176

## Cc1cn(C[C@H]2CN(c3ccc(N4CCN(C(=O)CNC(=O)c5ccccc5)CC4)c(F)c3)C(=O)O2)nn1
Moraxella catarrhalis [1]
  MIC: 4 mg/L (≈ 7.67 µM)
Moraxella catarrhalis [2]
  MIC: 4 mg/L (≈ 7.67 µM)
Moraxella catarrhalis [3]
  MIC: 4 mg/L (≈ 7.67 µM)
Staphylococcus [4]
  MIC: 0.5 mg/L (≈ 0.959 µM)
Staphylococcus aureus [5]
  MIC: 0.5 mg/L (≈ 0.959 µM)
Moraxella catarrhalis [6]
  MIC: 4 mg/L (≈ 7.67 µM)
Staphylococcus aureus [7]
  MIC: 16 mg/L
Staphylococcus [8]
  MIC: 0.5 mg/L (≈ 0.959 µM)
Moraxella catarrhalis [9]
  MIC: 4 mg/L (≈ 7.67 µM)
Escherichia coli
  MIC: > 64 mg/L
Staphylococcus aureus [10]
  MIC: 0.5 mg/L (≈ 0.959 µM)
Streptococcus pneumoniae
  MIC: 2 mg/L (≈ 3.83 µM)
Moraxella catarrhalis [11]
  MIC: 4 mg/L (≈ 7.67 µM)
Moraxella catarrhalis [12]
  MIC: 4 mg/L (≈ 7.67 µM)
Staphylococcus aureus [13]
  MIC: 1 mg/L (≈ 1.92 µM)
Enterococcus [14]
  MIC: 0.5 mg/L (≈ 0.959 µM)
Enterococcus [15]
  MIC: 0.5 mg/L (≈ 0.959 µM)
Moraxella catarrhalis [16]
  MIC: 8 mg/L (≈ 15.3 µM)
Haemophilus influenzae
  MIC: 32 mg/L (≈ 61.4 µM)
Moraxella catarrhalis [17]
  MIC: 4 mg/L (≈ 7.67 µM)

## O=C(NCC(=O)N1CCN(c2ccc(N3C[C@H](Cn4ccnn4)OC3=O)cc2F)CC1)c1cc([N+](=O)[O-])cc([N+](=O)[O-])c1
Moraxella catarrhalis [1]
  MIC: 0.25 mg/L (≈ 0.418 µM)
Moraxella catarrhalis [2]
  MIC: 0.25 mg/L (≈ 0.418 µM)
Staphylococcus aureus [18]
  Ratio: 16
Moraxella catarrhalis [3]
  MIC: 0.25 mg/L (≈ 0.418 µM)
Staphylococcus [4]
  MIC: 0.5 mg/L (≈ 0.837 µM)
Staphylococcus aureus [5]
  MIC: 0.5 mg/L (≈ 0.837 µM)
Moraxella catarrhalis [6]
  MIC: 0.25 mg/L (≈ 0.418 µM)
Staphylococcus aureus [7]
  MIC: 16 mg/L
Staphylococcus [8]
  MIC: 0.5 mg/L (≈ 0.837 µM)
Moraxella catarrhalis [9]
  MIC: 0.25 mg/L (≈ 0.418 µM)
Escherichia coli
  MIC: > 64 mg/L
Staphylococcus aureus [10]
  MIC: 0.5 mg/L (≈ 0.837 µM)
Streptococcus pneumoniae
  MIC: 0.25 mg/L (≈ 0.418 µM)
Moraxella catarrhalis [11]
  MIC: 0.25 mg/L (≈ 0.418 µM)
Moraxella catarrhalis [19]
  Ratio: 16
Moraxella catarrhalis [12]
  MIC: 0.25 mg/L (≈ 0.418 µM)
Staphylococcus aureus [13]
  MIC: 1 mg/L (≈ 1.67 µM)
Enterococcus [14]
  MIC: 1 mg/L (≈ 1.67 µM)
Enterococcus [15]
  MIC: 0.5 mg/L (≈ 0.837 µM)
Moraxella catarrhalis [16]
  MIC: 0.5 mg/L (≈ 0.837 µM)
Haemophilus influenzae
  MIC: 16 mg/L (≈ 26.8 µM)
Moraxella catarrhalis [17]
  MIC: 0.25 mg/L (≈ 0.418 µM)

## Cc1cn(C[C@H]2CN(c3ccc(N4CCN(C(=O)CNC(=O)c5cc([N+](=O)[O-])cc([N+](=O)[O-])c5)CC4)c(F)c3)C(=O)O2)nn1
Moraxella catarrhalis [1]
  MIC: 1 mg/L (≈ 1.64 µM)
Moraxella catarrhalis [2]
  MIC: 1 mg/L (≈ 1.64 µM)
Staphylococcus aureus [18]
  Ratio: 4
Moraxella catarrhalis [3]
  MIC: 0.5 mg/L (≈ 0.818 µM)
Staphylococcus [4]
  MIC: 1 mg/L (≈ 1.64 µM)
Staphylococcus aureus [5]
  MIC: 1 mg/L (≈ 1.64 µM)
Moraxella catarrhalis [6]
  MIC: 1 mg/L (≈ 1.64 µM)
Staphylococcus aureus [7]
  MIC: 8 mg/L
Staphylococcus [8]
  MIC: 1 mg/L (≈ 1.64 µM)
Moraxella catarrhalis [9]
  MIC: 0.5 mg/L (≈ 0.818 µM)
Escherichia coli
  MIC: > 64 mg/L
Staphylococcus aureus [10]
  MIC: 1 mg/L (≈ 1.64 µM)
Streptococcus pneumoniae
  MIC: 0.25 mg/L (≈ 0.409 µM)
Moraxella catarrhalis [11]
  MIC: 1 mg/L (≈ 1.64 µM)
Moraxella catarrhalis [19]
  Ratio: 8
Moraxella catarrhalis [12]
  MIC: 0.5 mg/L (≈ 0.818 µM)
Staphylococcus aureus [13]
  MIC: 2 mg/L (≈ 3.27 µM)
Enterococcus [14]
  MIC: 2 mg/L (≈ 3.27 µM)
Enterococcus [15]
  MIC: 1 mg/L (≈ 1.64 µM)
Moraxella catarrhalis [16]
  MIC: 1 mg/L (≈ 1.64 µM)
Haemophilus influenzae
  MIC: > 16 mg/L
Moraxella catarrhalis [17]
  MIC: 0.5 mg/L (≈ 0.818 µM)
